Results from ChEMBL document CHEMBL1143104, “Identification and characterization of pyrrolidine diastereoisomers as potent functional agonists and antagonists of the human melanocortin-4 receptor” (Bioorg Med Chem Lett, 2008).
pEC50, pIC50, pKi: −log10 of the molar value. Activity calls are given as the source filed them. The calls are words filed in the database; no cut-off is given here.

How the values were obtained:
Melanocortin receptor 4 [1] = biological target: T1, Melanocortin receptor 4 (Homo sapiens, UniProt P32245); test: Displacement of [125I]NDP-MSH from human MC4 receptor expressed in HEK293 cells; format: cell-based
Summary of the method: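 HEK293 cells expressing human MC4R, radioligand competition binding with [125I]-NDP-MSH. Ki values are the average of two or more independent measurements.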

Melanocortin receptor 4 [2] = biological target: T1, Melanocortin receptor 4; test: Agonist activity at human MC4 receptor expressed in CHO cells assessed as accumulation of cAMP production; format: functional, cell-based
Summary of the method: (§1)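 CHO cells transfected with human MC4R were stimulated by compound and accumulated cAMP was measured by ELISA. Intrinsic activity is expressed relative to α-MSH. Representative experiments were run 2–8 times.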

Melanocortin receptor 4 [3] = biological target: T1, Melanocortin receptor 4; test: Intrinsic activity at human MC4 receptor expressed in CHO cells assessed as accumulation of cAMP production relative to alphaMSH; format: functional, cell-based; summary of the method: as §1
Melanocortin receptor 4 [4] = biological target: T1, Melanocortin receptor 4; test: Antagonist activity at human MC4 receptor expressed in CHO cells assessed as inhibition of alpha-MSH-stimulated cAMP production; format: functional, cell-based
Summary of the method: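 CHO cells transfected with human MC4R were tested for dose-dependent inhibition of α-MSH-stimulated cAMP accumulation, measured by ELISA. IC50 was derived. Representative experiments were run 2–8 times.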

[5] = biological target: T2, Melanocyte-stimulating hormone receptor (Homo sapiens, UniProt Q01726); test: Binding affinity to MC1R
Target sequence in this assay (Q01726 whole entry): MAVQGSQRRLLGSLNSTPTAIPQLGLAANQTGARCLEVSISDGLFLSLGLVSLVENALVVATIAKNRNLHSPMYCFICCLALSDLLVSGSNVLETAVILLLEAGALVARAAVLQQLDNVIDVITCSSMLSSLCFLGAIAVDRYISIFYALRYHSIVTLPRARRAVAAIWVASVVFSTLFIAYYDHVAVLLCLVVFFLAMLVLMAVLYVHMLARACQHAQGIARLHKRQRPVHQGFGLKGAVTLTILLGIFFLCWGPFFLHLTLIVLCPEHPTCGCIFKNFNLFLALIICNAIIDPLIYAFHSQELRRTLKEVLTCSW

Melanocortin receptor 3 = Melanocortin receptor 3 (Homo sapiens, UniProt P41968); test: Binding affinity to MC3R
Melanocortin receptor 5 = Melanocortin receptor 5 (Homo sapiens, UniProt P33032); test: Binding affinity to MC5R
[6] = Clearance in rat at 2.5 mg/kg, iv; format: ADME, organism-based; parameters: dose 2.5 mg/kg, route intravenous; conditions: in vivo
Summary of the method: (§2)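 Rat pharmacokinetics: single 2.5 mg/kg iv injection and separately 10 mg/kg oral gavage. Plasma CL, Vd, t1/2, AUC, Cmax, Tmax and oral bioavailability were derived. Whole-brain concentration was measured at 1 and 4 h after oral dosing and expressed as a brain/plasma ratio. Values are the average of three animals.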

[7] = Volume of distribution in rat in rat at 2.5 mg/kg, iv; format: ADME, organism-based; parameters: dose 2.5 mg/kg, route intravenous; conditions: in vivo; summary of the method: as §2
[8] = Half life in rat at 2.5 mg/kg, iv; format: ADME, organism-based; parameters: dose 2.5 mg/kg, route intravenous; conditions: in vivo; summary of the method: as §2
[9] = AUC in rat at 2.5 mg/kg, iv; format: ADME, organism-based; parameters: dose 2.5 mg/kg, route intravenous; conditions: plasma; summary of the method: as §2
[10] = Cmax in rat at 10 mg/kg, po; format: ADME, organism-based; parameters: dose 10 mg/kg, route oral; conditions: in vivo; summary of the method: as §2
[11] = Tmax in rat at 10 mg/kg, po; format: ADME, organism-based; parameters: dose 10 mg/kg, route oral; conditions: in vivo; summary of the method: as §2
[12] = AUC in rat at 10 mg/kg, po; format: ADME, organism-based; parameters: dose 10 mg/kg, route oral; conditions: plasma; summary of the method: as §2
[13] = Drug level in rat brain at 10 mg/kg, po after 4 hrs; format: ADME, organism-based; parameters: dose 10 mg/kg, route oral; conditions: read-out: Drug uptake; summary of the method: as §2
[14] = Ratio of drug level in brain to plasma in rat at 10 mg/kg, po after 4 hrs; format: ADME, organism-based; parameters: dose 10 mg/kg, route oral; conditions: read-out: BPR; summary of the method: as §2
[15] = Bioavailability in rat at 10 mg/kg, po; format: ADME, organism-based; conditions: in vivo; summary of the method: as §2
Rattus norvegicus [16] = test: Suppression of food intake in ip dosed DIO rat after 24 hrs relative to control; format: functional, organism-based
Summary of the method: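 Male DIO rats were food-deprived overnight and on the test day. They were dosed ip at 3, 10 or 30 mg/kg in sterile water, and food was returned 1 h later. Cumulative intake was measured at set intervals over 24 h and compared with vehicle-treated rats.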

Rattus norvegicus [17] = test: Reduction of body weight in po dosed DIO rat; format: functional, organism-based
Summary of the method: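 Male DIO rats, separate groups, dosed orally once daily 1 h before lights out for 7 days with vehicle, fenfluramine, or 3, 10 or 30 mg/kg test article. Body weight and spillage-corrected food intake were recorded daily and compared with vehicle-treated controls.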

Rattus norvegicus [18] = test: Suppression of food intake in DIO rat at 30 mg/kg, po relative to control; format: functional, organism-based; parameters: dose 30 mg/kg
Summary of the method: (§3)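 Male DIO rats in separate groups were dosed orally once daily, 1 h before lights out, for 7 days with vehicle, fenfluramine, or 3, 10 or 30 mg/kg compound. Food intake (corrected for spillage) and body weight were recorded daily. After 7 days, body composition was measured by EchoMRI and fasting glucose by glucometer, each relative to baseline. Significance was set at p < 0.05.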

Rattus norvegicus [19] = test: Effect on food intake in DIO rat assessed as inhibition of feeding at 3 mg/kg, po after 6 days; format: functional, organism-based; parameters: dose 3 mg/kg; summary of the method: as §3
Rattus norvegicus [20] = test: Reduction of body weight in DIO rat at 30 mg/kg, po after 2 days; format: functional, organism-based; parameters: dose 30 mg/kg; summary of the method: as §3
Rattus norvegicus [21] = test: Increase in fat loss in po dosed DIO rat after 7 days; format: functional, organism-based; summary of the method: as §3
Rattus norvegicus [22] = test: Decrease in fasting glucose level in DIO rat at 30 mg/kg, po after 7 days; format: functional, organism-based; parameters: dose 30 mg/kg; summary of the method: as §3
[23] = biological target: T2, Melanocyte-stimulating hormone receptor; conditions: 10 uM
Target sequence in this assay (Q01726 whole entry, looked up): as the sequence (Q01726 whole entry) above

T1 sequence (P32245 whole entry): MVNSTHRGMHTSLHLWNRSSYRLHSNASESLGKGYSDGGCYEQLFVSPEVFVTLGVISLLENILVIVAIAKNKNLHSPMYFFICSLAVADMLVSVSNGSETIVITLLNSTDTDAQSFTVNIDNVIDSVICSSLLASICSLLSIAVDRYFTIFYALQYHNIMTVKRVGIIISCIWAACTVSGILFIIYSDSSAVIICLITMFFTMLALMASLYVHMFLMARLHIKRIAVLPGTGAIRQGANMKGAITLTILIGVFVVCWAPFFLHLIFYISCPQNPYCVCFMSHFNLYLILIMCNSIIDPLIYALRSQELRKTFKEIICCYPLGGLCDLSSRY
Sequence of Melanocortin receptor 5 (P33032 whole entry): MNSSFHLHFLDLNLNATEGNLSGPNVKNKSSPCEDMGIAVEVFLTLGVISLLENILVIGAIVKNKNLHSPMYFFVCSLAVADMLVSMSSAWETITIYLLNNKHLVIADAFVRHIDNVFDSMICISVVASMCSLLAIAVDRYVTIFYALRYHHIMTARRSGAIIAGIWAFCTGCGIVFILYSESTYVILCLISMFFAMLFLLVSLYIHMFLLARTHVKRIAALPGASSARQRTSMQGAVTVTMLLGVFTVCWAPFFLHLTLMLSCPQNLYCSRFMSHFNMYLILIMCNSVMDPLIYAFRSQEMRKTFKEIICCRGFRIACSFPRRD
Sequence of Melanocortin receptor 3 (P41968 whole entry): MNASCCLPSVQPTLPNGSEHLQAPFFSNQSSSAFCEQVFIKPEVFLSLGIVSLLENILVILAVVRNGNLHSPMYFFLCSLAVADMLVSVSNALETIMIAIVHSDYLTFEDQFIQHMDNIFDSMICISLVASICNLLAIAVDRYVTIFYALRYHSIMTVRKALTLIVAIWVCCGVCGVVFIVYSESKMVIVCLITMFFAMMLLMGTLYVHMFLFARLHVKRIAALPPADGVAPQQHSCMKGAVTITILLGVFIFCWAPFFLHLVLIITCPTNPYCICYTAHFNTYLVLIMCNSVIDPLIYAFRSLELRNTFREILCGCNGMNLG

SMILES	pKi (Melanocortin receptor 4 [1])	pEC50 (Melanocortin receptor 4 [2])	Intrinsic activity (Melanocortin receptor 4 [3])	also measured
CC(C)[C@H](NC(=O)CCN(C)C)c1cccc(F)c1N1CCN(C(=O)[C@@H]2CN(C(C)C)C[C@H]2c2cc(F)cc(F)c2)CC1	5.11	–	–	–
CC(C)[C@H](NC(=O)CCN(C)C)c1cccc(F)c1N1CCN(C(=O)[C@@H]2CN(C(C)C)C[C@H]2c2ccc(F)c(Cl)c2)CC1	6.59	6.39	78%	–
Cc1ccc(N2CCN(C(=O)[C@@H]3CN(C4CCOCC4)C[C@H]3c3ccc(Cl)cc3)CC2)c([C@@H](NC(=O)CCN(C)C)C(C)C)c1 (stereo in doubt; 13b) [listing 1 of 2 here]	–	–	121%	–
CC(C)[C@H](NC(=O)CCN(C)C)c1cccc(F)c1N1CCN(C(=O)[C@@H]2CN(C(C)C)C[C@H]2c2ccc(Cl)cc2Cl)CC1	8.12	–	24%	pIC50 (Melanocortin receptor 4 [4]): 6.25
Cc1ccc(N2CCN(C(=O)[C@@H]3CN(C4CCOCC4)C[C@H]3c3ccc(Cl)cc3)CC2)c([C@@H](NC(=O)CN)C(C)C)c1	8.70	8.04	114%	–
Cc1cccc([C@@H]2CN(C(C)C)C[C@H]2C(=O)N2CCN(c3c(F)cccc3[C@@H](NC(=O)CCN(C)C)C(C)C)CC2)c1	6.33	–	–	–
Cc1ccc(N2CCN(C(=O)[C@@H]3CN(C4CCOCC4)C[C@H]3c3ccc(Cl)cc3)CC2)c([C@@H](NC(=O)CCN(C)C)C(C)C)c1 (stereo in doubt; 13b) [listing 2 of 2 here]	8.85	8.00	–	–
CC(C)[C@H](NC(=O)CCN(C)C)c1cccc(F)c1N1CCN(C(=O)[C@@H]2CN(C(C)C)C[C@H]2c2cccc(Cl)c2)CC1	6.43	–	–	–
CCC(=O)N1C[C@@H](C(=O)N2CCN(c3ccc(C)cc3[C@@H](NC(=O)CCN(C)C)C(C)C)CC2)[C@H](c2ccc(Cl)cc2)C1	8.34	7.57	129%	–
CC(C)[C@H](NC(=O)CCN(C)C)c1cccc(F)c1N1CCN(C(=O)[C@@H]2CN(C(C)C)C[C@H]2c2cccc(F)c2)CC1	6.25	–	–	–
COc1cccc([C@@H]2CN(C(C)C)C[C@H]2C(=O)N2CCN(c3c(F)cccc3[C@@H](NC(=O)CCN(C)C)C(C)C)CC2)c1	5.43	–	–	–
Cc1ccc(N2CCN(C(=O)[C@@H]3CN(C4CCOCC4)C[C@H]3c3ccc(Cl)cc3)CC2)c([C@H](C(C)C)N(C)C)c1	8.28	–	35%	–
CC(C)[C@H](NC(=O)CCN(C)C)c1cccc(F)c1N1CCN(C(=O)[C@@H]2CN(C(C)C)C[C@H]2c2ccoc2)CC1	6.07	–	–	–
Cc1ccc(N2CCN(C(=O)[C@H]3CN(C(C)C)C[C@H]3c3ccc(Cl)cc3)CC2)c([C@@H](NC(=O)CCN(C)C)C(C)C)c1	7.05	–	–	–
Cc1ccc(N2CCN(C(=O)[C@@H]3CN(C4CCOCC4)C[C@H]3c3ccc(Cl)cc3)CC2)c([C@@H](N)C(C)C)c1	7.92	–	36%	–
CC(C)[C@H](NC(=O)CCN(C)C)c1cccc(F)c1N1CCN(C(=O)[C@@H]2CN(C(C)C)C[C@H]2c2cc(F)ccc2F)CC1	5.69	–	–	–
CC(C)[C@H](NC(=O)CCN(C)C)c1cccc(F)c1N1CCN(C(=O)[C@@H]2CN(C(C)C)C[C@H]2c2ccc(F)c(F)c2)CC1	6.54	–	–	–
CNCC(=O)N[C@H](c1cc(C)ccc1N1CCN(C(=O)[C@@H]2CN(C3CCOCC3)C[C@H]2c2ccc(Cl)cc2)CC1)C(C)C	8.68	7.72	84%	–
Cc1ccc(N2CCN(C(=O)[C@@H]3CN(C4CCOCC4)C[C@H]3c3ccc(Cl)cc3)CC2)c([C@@H](NC(=O)[C@@H](C)N)C(C)C)c1	8.14	7.77	56%	–
Cc1ccc(N2CCN(C(=O)[C@@H]3CNC[C@H]3c3ccc(Cl)cc3)CC2)c([C@@H](NC(=O)CCN(C)C)C(C)C)c1	8.14	7.10	72%	–
CC(C)[C@H](NC(=O)CCN(C)C)c1cccc(F)c1N1CCN(C(=O)[C@@H]2CN(C(C)C)C[C@H]2c2ccc(Cl)cc2)CC1	8.28	7.70	103%	–
CC(C)[C@H](NC(=O)CCN(C)C)c1cccc(F)c1N1CCN(C(=O)[C@@H]2CN(C(C)C)C[C@H]2c2ccc(C(F)(F)F)c(F)c2)CC1	7.29	6.47	47%	–
Cc1ccc(N2CCN(C(=O)[C@H]3CN(C4CCOCC4)C[C@@H]3c3ccc(Cl)cc3)CC2)c([C@@H](NC(=O)CCN(C)C)C(C)C)c1	8.33	–	10%	pIC50 (Melanocortin receptor 4 [4]): 7.19; pKi [5]: 6.92; pKi (Melanocortin receptor 3): 5.89; pKi (Melanocortin receptor 5): 6.28; clearance [6]: 82 mL/min/kg; Vd [7]: 75 L/kg; half-life [8]: 11 h; AUC [9]: 455 ng·h/mL; Cmax [10]: 17 ng/mL; Tmax [11]: 2 h; AUC [12]: 161 ng·h/mL; concentration at 4 h [13]: 18 ng/g; Kp at 4 h [14]: 1; bioavailability [15]: 14%
Cc1ccc(N2CCN(C(=O)[C@@H]3CN(C4CCOCC4)C[C@H]3c3ccc(Cl)cc3)CC2)c([C@@H](NC(=O)[C@H](C)N)C(C)C)c1	9.00	8.28	38%	–
CC(C)[C@H](NC(=O)CCN(C)C)c1cccc(F)c1N1CCN(C(=O)[C@@H]2CN(C(C)C)C[C@H]2c2ccc(C(F)(F)F)cc2F)CC1	7.21	–	–	–
CCNC(C)Cc1cccc(C(F)(F)F)c1 (centres undefined)	–	–	–	Activity (Rattus norvegicus [16]): Active; Activity (Rattus norvegicus [17]): Active
CC(=O)N1C[C@@H](C(=O)N2CCN(c3ccc(C)cc3[C@@H](NC(=O)CCN(C)C)C(C)C)CC2)[C@H](c2ccc(Cl)cc2)C1	8.12	7.36	100%	–
Cc1ccc(N2CCN(C(=O)[C@@H]3CN(C4CCOCC4)C[C@H]3c3ccc(Cl)cc3)CC2)c([C@@H](NC(=O)CCN(C)C)C(C)C)c1 (stereo in doubt; 13b-1)	–	–	122%	Activity (Rattus norvegicus [18]): Active; Activity (Rattus norvegicus [19]): Active; Activity (Rattus norvegicus [20]): Active; Activity (Rattus norvegicus [21]): Active; Activity (Rattus norvegicus [22]): Active; inhibition [23]: 38%
CC(C)[C@H](NC(=O)CCN(C)C)c1cccc(F)c1N1CCN(C(=O)[C@@H]2CN(C(C)C)C[C@H]2c2cc(F)c(F)c(F)c2)CC1	6.60	–	–	–
Cc1ccc(N2CCN(C(=O)[C@@H]3CN(C4CCOCC4)C[C@H]3c3ccc(Cl)cc3)CC2)c([C@@H](NC(=O)CCN)C(C)C)c1	8.66	8.22	107%	–
